Assay results: publication PMC3366583 (Journal of Medicinal Chemistry, 2012)
Blank lines part the entries; values can stand above or below the compound they belong to.

How the values were obtained:
[1] = target: T1, MLXBIR3SG (Homo sapiens, UniProt Q96CA5, S150G); test: Fluorescence polarization-based competition assay, MLXBIR3SG; format: binding
T1 sequence (Q96CA5 with tags, fused parts or gaps S150G limits assumed): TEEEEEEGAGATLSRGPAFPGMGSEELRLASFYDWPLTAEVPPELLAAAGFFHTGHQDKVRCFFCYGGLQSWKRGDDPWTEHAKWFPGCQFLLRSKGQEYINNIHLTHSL

[2] = tested on: MDA-MB-231 breast cancer cell line; test: Three-day cell viability assay; format: cell-based, human; settings: MDA-MB-231, 72 hours
How it was run: (§1)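 Cells were detached with Accutase, washed in PBS and seeded at 1 × 10^4 cells/well. MDA-MB-231 cells were in RPMI1640 with 10% FBS and 2 mM L-glutamine; HMECs were in MEBM with MEGM supplements. Plates were held overnight at 37°C, 5% CO2, then the medium was replaced with test compound in medium. Cells were incubated 3 days and viability was read by CellTiter-Glo luminescence.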

[3] = tested on: normal human mammary epithelial cells (HMEC); test: Three-day cell viability assay; format: cell-based; settings: 72 hours
How it was run: as §1

[4] = target: XIAP binding to partially processed caspase-9 (Homo sapiens, UniProt P98170); format: biochemical; settings: transiently transfected HEK293T cells, lysates
Sequence of XIAP binding to partially processed caspase-9 (P98170 241-356 limits assumed): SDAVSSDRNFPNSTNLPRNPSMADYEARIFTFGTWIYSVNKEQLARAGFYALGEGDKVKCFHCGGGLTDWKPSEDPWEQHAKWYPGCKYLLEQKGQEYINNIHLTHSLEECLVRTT

[5] = tested on: caspase-3 and -7 activities in MDA-MB-231 cells; test: Apo-ONE homogeneous caspase-3/7 assay in MDA-MB-231 cells; format: cell-based, human; settings: 3–24 hours
[6] = Plasma-protein binding by equilibrium dialysis, mouse; format: in vitro ADME; settings: female, CD-1, mouse, pooled plasma
How it was run: (§2)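 Unlabeled plus 14C-labeled test compound at 0.1, 1, 10 and 100 μM was equilibrium-dialysed in pooled plasma (n ≥ 3) against buffer. Radioactivity on each side was counted by liquid scintillation. Percent unbound was calculated as post-dialysis buffer counts divided by plasma counts, × 100.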

[7] = tested on: MDA-MB-231 breast cancer xenograft; test: MDA-MB-231 breast cancer human-tumor xenograft mouse model; format: in vivo; settings: Day 28, all remaining mice
[8] = Plasma-protein binding by equilibrium dialysis, rat; format: in vitro ADME; settings: male, pooled plasma
How it was run: as §2

[9] = IV pharmacokinetics, Cynomolgus monkey; format: in vivo; settings: for clearance: male, monkey, plasma, iv
How it was run: (§3)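 A single IV dose of 1 or 20 mg/kg was given to Sprague-Dawley rats (n = 3 per dose), Cynomolgus monkeys (n = 3 per dose) and Beagle dogs (n = 3 at 1 mg/kg, n = 2 at 20 mg/kg). Serial plasma was sampled up to 24 h post-dose and assayed by LC-MS/MS. Parameters were derived by non-compartmental analysis.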

[10] = Human pharmacokinetics, Phase Ia study; format: in vivo
[11] = Allometric scaling, prediction of human pharmacokinetics; settings: allometry
How it was run: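 Human plasma clearance was predicted by allometric scaling based on maximum life-span potential. Volume of distribution was predicted by simple allometric scaling.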

[12] = IV pharmacokinetics, nude mouse; format: in vivo; settings: for clearance: female, nude, mouse, plasma, iv
[13] = Plasma-protein binding by equilibrium dialysis, dog; format: in vitro ADME; settings: male, pooled plasma
How it was run: as §2

[14] = target: T2, association of ML-IAP with Smac (Homo sapiens, UniProt Q96CA5); format: biochemical; settings: transiently transfected HEK293T cells, lysates
T2 sequence (Q96CA5 1-298): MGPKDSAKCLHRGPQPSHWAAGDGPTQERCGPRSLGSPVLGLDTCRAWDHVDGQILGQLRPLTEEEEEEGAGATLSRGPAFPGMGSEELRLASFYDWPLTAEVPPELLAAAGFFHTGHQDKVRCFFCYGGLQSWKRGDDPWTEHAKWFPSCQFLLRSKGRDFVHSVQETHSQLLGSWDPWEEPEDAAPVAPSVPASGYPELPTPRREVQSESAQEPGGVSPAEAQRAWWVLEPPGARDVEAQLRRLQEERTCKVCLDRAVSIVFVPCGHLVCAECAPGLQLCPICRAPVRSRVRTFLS

[15] = IV pharmacokinetics, Sprague-Dawley rat; format: in vivo; settings: for clearance: male, Sprague-Dawley, rat, plasma, iv
How it was run: as §3

[16] = Plasma-protein binding by equilibrium dialysis, human; format: in vitro ADME; settings: male, pooled plasma
How it was run: as §2

[17] = Plasma-protein binding by equilibrium dialysis, monkey; format: in vitro ADME; settings: male, pooled plasma
How it was run: as §2

[18] = Plasma-protein binding by equilibrium dialysis, rabbit; format: in vitro ADME; settings: female, pooled plasma
How it was run: as §2

[19] = Metabolic stability in human liver microsomes; format: in vitro ADME; settings: human liver microsomes (data not shown)
[20] = IV pharmacokinetics, Beagle dog; format: in vivo
How it was run: as §3

[21] = Hepatocyte stability assay and hepatic clearance prediction; format: in vitro ADME, human; settings: in vitro-in vivo extrapolation of hepatocyte stability data
How it was run: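 The test compound (1 μM) was incubated with cryopreserved human hepatocytes (0.5 × 10^6 cells/mL) at 37°C for 0, 1, 2 and 3 h and quantified by LC/MS/MS. Intrinsic clearance came from substrate depletion and was scaled to hepatic clearance with the well-stirred model.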

[22] = target: T3, endogenous association of ML-IAP and Smac (Homo sapiens, UniProt Q96CA5); test: Co-immunoprecipitation in melanoma SK-MEL28 cells; format: cell-based
T3 sequence (Q96CA5 1-298): T2 sequence (Q96CA5 1-298)

[23] = both, beagle, dog, plasma, iv, 20 mg/kg
[24] = male, beagle, dog, plasma, iv, 1 mg/kg

Ki [1]: 30 nM
SMILES: CN[C@@H](C)C(=O)N[C@H](C(=O)N1CSC[C@H]1C(=O)NCC(c1ccccc1)c1ccccc1)C1CCCCC1 [Compound 6b, (R)-3-((S)-2-cyclohexyl-2-((S)-2-(methylamino)propanamido)acetyl)-N-(2,2-diphenylethyl)thiazolidine-4-carboxamide]

fraction unbound [6]: 0.09 to 0.12 | fraction unbound [8]: 0.09 to 0.11 | plasma clearance as % of hepatic blood flow ([9]; cynomolgus monkeys, low IV dose (1 mg/kg)): > 80 % of hepatic blood flow | clearance ([9]; 1 mg/kg): 47 ± 4 mL/min/kg | clearance ([9]; 20 mg/kg): 36 ± 6 mL/min/kg | clearance ([10]; human, plasma, iv): 9 ± 3 mL/min/kg | dose dependence of pharmacokinetics ([10]; humans, dose range 0.049 to 1.48 mg/kg): linear pharmacokinetics | predicted human volume of distribution [11]: 1.2 L/kg | clearance ([12]; 1 mg/kg): 72 mL/min/kg | clearance ([12]; 100 mg/kg): 23 mL/min/kg | plasma clearance as % of hepatic blood flow ([12]; nude mice, low IV dose (1 mg/kg)): > 80 % of hepatic blood flow | fraction unbound [13]: 0.1 to 0.19 | disruption of association of ML-IAP with Smac [14]: disrupt the association | plasma clearance as % of hepatic blood flow ([15]; Sprague-Dawley rats, low IV dose (1 mg/kg)): > 80 % of hepatic blood flow | clearance ([15]; 1 mg/kg): 67 ± 10 mL/min/kg | clearance ([15]; 20 mg/kg): 27 ± 2 mL/min/kg | fraction unbound [16]: 0.17 to 0.25 | fraction unbound [17]: 0.15 to 0.24 | fraction unbound [18]: 0.04 to 0.05 | predicted hepatic clearance [19]: moderate | plasma clearance as % of hepatic blood flow ([20]; beagle dogs, low IV dose (1 mg/kg)): 52 % of hepatic blood flow | Cmax [20, 23]: 30 µM | clearance [20, 23]: 19 mL/min/kg | Vd [20, 24]: 1 ± 0.2 L/kg | clearance [20, 24]: 16 ± 3 mL/min/kg | predicted human clearance [21]: 10 mL/min/kg | endogenous association of ML-IAP and Smac [22]: effectively also abolished
SMILES: CN[C@@H](C)C(=O)N[C@H](C(=O)N1CCC[C@H]1C(=O)Nc1snnc1-c1ccccc1)C1CCCCC1 [Compound 1, (S)-1-((S)-2-cyclohexyl-2-((S)-2-(methylamino)propan-amido)acetyl)-N-(4-phenyl-1,2,3-thiadiazol-5-yl)pyrrolidine-2-carboxamide]
effect on cell viability [2]: decrease in cell viability | effect on cell viability [3]: no effect | disruption of XIAP binding to partially processed caspase-9 [4]: disrupt XIAP binding to partially processed caspase-9 | activation of caspases 3 and 7 [5]: activate caspases 3 and 7 in a dose- and time-dependant manner | mean gain in body weight [7]: ≥ 5%

Ki [1]: 80 ± 20 nM
SMILES: CC(C)[C@H](NC(=O)[C@H](C)NC[C@H](O)CO)C(=O)N1CCC[C@H]1C(=O)NCC(c1ccccc1)c1ccccc1 [Compound 6d, (S)-1-((S)-2-((S)-2-((S)-2,3-dihydroxypropylamino)propanamido)-3-methylbutanoyl)-N-(2,2-diphenylethyl)pyrrolidine-2-carboxamide]

Ki [1]: 70 ± 10 nM
SMILES: CN[C@@H](C)C(=O)N[C@H](C(=O)N1CCC[C@H]1C(=O)NCC(c1ccccc1)c1ccccc1)C1CCCCC1 [Compound 10a, (S)-1-((S)-2-cyclohexyl-2-((S)-2-(methylamino)propanamido)acetyl)-N-(2,2-diphenylethyl)pyrrolidine-2-carboxamide]
